Experimental data published in ChEMBL document CHEMBL1142985, “Antineoplastic agents. 550. Synthesis of 10b(s)-epipancratistatin from (+)-narciclasine” (2007).
≈ marks a conversion by molar mass, not a printed value.

tested on: MCF7; assay: Growth inhibition of human MCF7 cells after 48 hrs; format: functional; conditions: MCF7, 48 h
How it was run: (§1)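 NCI sulforhodamine B assay. Cells in 5% fetal bovine serum/RPMI1640 seeded, grown 24 h, then exposed to serial compound dilutions for 48 h. Fixed with trichloroacetic acid, stained with sulforhodamine B, optical density read on a plate reader. GI50 taken as the concentration causing a 50% reduction in net protein increase.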

Row | Compound | GI50
1 | COC(=O)C(=O)Oc1c2c(cc3c1C(=O)N(C(=O)C(=O)OC)[C@H]1[C@H](OC(C)=O)[C@H](OC(C)=O)[C@@H](OC(C)=O)[C@H](OC(C)=O)[C@@]31OC(=O)C(=O)OC)OCO2 | > 10 µg/mL
2 | O=C1N[C@@H]2C(=C[C@H](O)[C@@H](O)[C@H]2O)c2cc3c(c(O)c21)OCO3 [NARCICLASINE] | 0.0032 µg/mL (≈ 0.0104 µM)
3 | CC(=O)O[C@@H]1[C@@H](OC(C)=O)[C@H](O)[C@H]2c3cc4c(c(O)c3C(=O)N[C@H]2[C@@H]1OC(C)=O)OCO4 | > 1 µg/mL
4 | CC(=O)Oc1c2c(cc3c1C(=O)N[C@H]1[C@H](OC(C)=O)[C@H](OC(C)=O)[C@@H](OC(C)=O)[C@H](OC(C)=O)[C@@]31O)OCO2 | > 10 µg/mL
5 | O=C1N[C@H]2[C@H](O)[C@H](O)[C@@H](O)[C@H](O)[C@H]2c2cc3c(c(O)c21)OCO3 | 0.27 µg/mL (≈ 0.83 µM)
6 | CC(=O)O[C@@H]1[C@@H](OC(C)=O)[C@H](O)[C@@]2(O)c3cc4c(c(O)c3C(=O)N[C@H]2[C@@H]1OC(C)=O)OCO4 | > 10 µg/mL
7 | CC(=O)Oc1c2c(cc3c1C(=O)N[C@@H]1C3=C[C@H](OC(C)=O)[C@@H](OC(C)=O)[C@H]1OC(C)=O)OCO2 | 0.088 µg/mL (≈ 0.185 µM)

tested on: NCI-H460; assay: Growth inhibition of human NCI-H460 cells after 48 hrs; format: functional; conditions: NCI-H460, 48 h; how it was run: as §1

Row | Compound | GI50
8 | COC(=O)C(=O)Oc1c2c(cc3c1C(=O)N(C(=O)C(=O)OC)[C@H]1[C@H](OC(C)=O)[C@H](OC(C)=O)[C@@H](OC(C)=O)[C@H](OC(C)=O)[C@@]31OC(=O)C(=O)OC)OCO2 | > 10 µg/mL
9 | O=C1N[C@@H]2C(=C[C@H](O)[C@@H](O)[C@H]2O)c2cc3c(c(O)c21)OCO3 [NARCICLASINE] | 0.0084 µg/mL (≈ 0.0273 µM)
10 | CC(=O)O[C@@H]1[C@@H](OC(C)=O)[C@H](O)[C@H]2c3cc4c(c(O)c3C(=O)N[C@H]2[C@@H]1OC(C)=O)OCO4 | > 1 µg/mL
11 | CC(=O)Oc1c2c(cc3c1C(=O)N[C@H]1[C@H](OC(C)=O)[C@H](OC(C)=O)[C@@H](OC(C)=O)[C@H](OC(C)=O)[C@@]31O)OCO2 | > 10 µg/mL
12 | O=C1N[C@H]2[C@H](O)[C@H](O)[C@@H](O)[C@H](O)[C@H]2c2cc3c(c(O)c21)OCO3 | 0.23 µg/mL (≈ 0.707 µM)
13 | CC(=O)O[C@@H]1[C@@H](OC(C)=O)[C@H](O)[C@@]2(O)c3cc4c(c(O)c3C(=O)N[C@H]2[C@@H]1OC(C)=O)OCO4 | > 10 µg/mL
14 | CC(=O)Oc1c2c(cc3c1C(=O)N[C@@H]1C3=C[C@H](OC(C)=O)[C@@H](OC(C)=O)[C@H]1OC(C)=O)OCO2 | 0.28 µg/mL (≈ 0.589 µM)

tested on: DU-145; assay: Growth inhibition of human DU145 cells after 48 hrs; format: functional; conditions: DU-145, 48 h; how it was run: as §1

Row | Compound | GI50
15 | COC(=O)C(=O)Oc1c2c(cc3c1C(=O)N(C(=O)C(=O)OC)[C@H]1[C@H](OC(C)=O)[C@H](OC(C)=O)[C@@H](OC(C)=O)[C@H](OC(C)=O)[C@@]31OC(=O)C(=O)OC)OCO2 | > 10 µg/mL
16 | O=C1N[C@@H]2C(=C[C@H](O)[C@@H](O)[C@H]2O)c2cc3c(c(O)c21)OCO3 [NARCICLASINE] | 0.0032 µg/mL (≈ 0.0104 µM)
17 | CC(=O)O[C@@H]1[C@@H](OC(C)=O)[C@H](O)[C@H]2c3cc4c(c(O)c3C(=O)N[C@H]2[C@@H]1OC(C)=O)OCO4 | > 1 µg/mL
18 | CC(=O)Oc1c2c(cc3c1C(=O)N[C@H]1[C@H](OC(C)=O)[C@H](OC(C)=O)[C@@H](OC(C)=O)[C@H](OC(C)=O)[C@@]31O)OCO2 | > 10 µg/mL
19 | O=C1N[C@H]2[C@H](O)[C@H](O)[C@@H](O)[C@H](O)[C@H]2c2cc3c(c(O)c21)OCO3 | 0.21 µg/mL (≈ 0.646 µM)
20 | CC(=O)O[C@@H]1[C@@H](OC(C)=O)[C@H](O)[C@@]2(O)c3cc4c(c(O)c3C(=O)N[C@H]2[C@@H]1OC(C)=O)OCO4 | > 10 µg/mL
21 | CC(=O)Oc1c2c(cc3c1C(=O)N[C@@H]1C3=C[C@H](OC(C)=O)[C@@H](OC(C)=O)[C@H]1OC(C)=O)OCO2 | 0.023 µg/mL (≈ 0.0484 µM)

tested on: KM-20L2; assay: Growth inhibition of human KM20L2 cells after 48 hrs; format: functional; conditions: KM-20L2, 48 h; how it was run: as §1

Row | Compound | GI50
22 | COC(=O)C(=O)Oc1c2c(cc3c1C(=O)N(C(=O)C(=O)OC)[C@H]1[C@H](OC(C)=O)[C@H](OC(C)=O)[C@@H](OC(C)=O)[C@H](OC(C)=O)[C@@]31OC(=O)C(=O)OC)OCO2 | > 10 µg/mL
23 | O=C1N[C@@H]2C(=C[C@H](O)[C@@H](O)[C@H]2O)c2cc3c(c(O)c21)OCO3 [NARCICLASINE] | 0.0032 µg/mL (≈ 0.0104 µM)
24 | CC(=O)O[C@@H]1[C@@H](OC(C)=O)[C@H](O)[C@H]2c3cc4c(c(O)c3C(=O)N[C@H]2[C@@H]1OC(C)=O)OCO4 | > 1 µg/mL
25 | CC(=O)Oc1c2c(cc3c1C(=O)N[C@H]1[C@H](OC(C)=O)[C@H](OC(C)=O)[C@@H](OC(C)=O)[C@H](OC(C)=O)[C@@]31O)OCO2 | > 10 µg/mL
26 | O=C1N[C@H]2[C@H](O)[C@H](O)[C@@H](O)[C@H](O)[C@H]2c2cc3c(c(O)c21)OCO3 | 0.31 µg/mL (≈ 0.953 µM)
27 | CC(=O)O[C@@H]1[C@@H](OC(C)=O)[C@H](O)[C@@]2(O)c3cc4c(c(O)c3C(=O)N[C@H]2[C@@H]1OC(C)=O)OCO4 | > 10 µg/mL
28 | CC(=O)Oc1c2c(cc3c1C(=O)N[C@@H]1C3=C[C@H](OC(C)=O)[C@@H](OC(C)=O)[C@H]1OC(C)=O)OCO2 | 0.043 µg/mL (≈ 0.0904 µM)

tested on: BXPC-3; assay: Growth inhibition of human BXPC3 cells after 48 hrs; format: functional; conditions: BXPC-3, 48 h; how it was run: as §1

Row | Compound | GI50
29 | COC(=O)C(=O)Oc1c2c(cc3c1C(=O)N(C(=O)C(=O)OC)[C@H]1[C@H](OC(C)=O)[C@H](OC(C)=O)[C@@H](OC(C)=O)[C@H](OC(C)=O)[C@@]31OC(=O)C(=O)OC)OCO2 | > 10 µg/mL
30 | O=C1N[C@@H]2C(=C[C@H](O)[C@@H](O)[C@H]2O)c2cc3c(c(O)c21)OCO3 [NARCICLASINE] | 0.0035 µg/mL (≈ 0.0114 µM)
31 | CC(=O)O[C@@H]1[C@@H](OC(C)=O)[C@H](O)[C@H]2c3cc4c(c(O)c3C(=O)N[C@H]2[C@@H]1OC(C)=O)OCO4 | > 1 µg/mL
32 | CC(=O)Oc1c2c(cc3c1C(=O)N[C@H]1[C@H](OC(C)=O)[C@H](OC(C)=O)[C@@H](OC(C)=O)[C@H](OC(C)=O)[C@@]31O)OCO2 | > 10 µg/mL
33 | O=C1N[C@H]2[C@H](O)[C@H](O)[C@@H](O)[C@H](O)[C@H]2c2cc3c(c(O)c21)OCO3 | 0.32 µg/mL (≈ 0.984 µM)
34 | CC(=O)O[C@@H]1[C@@H](OC(C)=O)[C@H](O)[C@@]2(O)c3cc4c(c(O)c3C(=O)N[C@H]2[C@@H]1OC(C)=O)OCO4 | > 10 µg/mL
35 | CC(=O)Oc1c2c(cc3c1C(=O)N[C@@H]1C3=C[C@H](OC(C)=O)[C@@H](OC(C)=O)[C@H]1OC(C)=O)OCO2 | 0.16 µg/mL (≈ 0.337 µM)

tested on: P388; assay: Growth inhibition of murine P388 cells after 48 hrs; format: functional; conditions: Mus musculus, P388, 48 h; read-out: ED50 (the source's name)
How it was run: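 Mouse leukemia P388 cells held 24 h in 10% horse serum/Fisher medium, then incubated 48 h with serial compound dilutions. Cell numbers counted on a Coulter particle counter; ED50 taken as the concentration giving 50% growth inhibition.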

Row | Compound | EC50
36 | COC(=O)C(=O)Oc1c2c(cc3c1C(=O)N(C(=O)C(=O)OC)[C@H]1[C@H](OC(C)=O)[C@H](OC(C)=O)[C@@H](OC(C)=O)[C@H](OC(C)=O)[C@@]31OC(=O)C(=O)OC)OCO2 | > 10 µg/mL
37 | O=C1N[C@@H]2C(=C[C@H](O)[C@@H](O)[C@H]2O)c2cc3c(c(O)c21)OCO3 [NARCICLASINE] | 0.0012 µg/mL (≈ 0.00391 µM)
38 | CC(=O)O[C@@H]1[C@@H](OC(C)=O)[C@H](O)[C@H]2c3cc4c(c(O)c3C(=O)N[C@H]2[C@@H]1OC(C)=O)OCO4 | > 1 µg/mL
39 | CC(=O)Oc1c2c(cc3c1C(=O)N[C@H]1[C@H](OC(C)=O)[C@H](OC(C)=O)[C@@H](OC(C)=O)[C@H](OC(C)=O)[C@@]31O)OCO2 | 8.9 µg/mL (≈ 16.1 µM)
40 | O=C1N[C@H]2[C@H](O)[C@H](O)[C@@H](O)[C@H](O)[C@H]2c2cc3c(c(O)c21)OCO3 | 0.14 µg/mL (≈ 0.43 µM)
41 | CC(=O)O[C@@H]1[C@@H](OC(C)=O)[C@H](O)[C@@]2(O)c3cc4c(c(O)c3C(=O)N[C@H]2[C@@H]1OC(C)=O)OCO4 | > 10 µg/mL
42 | CC(=O)Oc1c2c(cc3c1C(=O)N[C@@H]1C3=C[C@H](OC(C)=O)[C@@H](OC(C)=O)[C@H]1OC(C)=O)OCO2 | 0.027 µg/mL (≈ 0.0568 µM)

tested on: SF-268; assay: Growth inhibition of human SF268 cells after 48 hrs; format: functional; conditions: SF-268, 48 h; how it was run: as §1

Row | Compound | GI50
43 | COC(=O)C(=O)Oc1c2c(cc3c1C(=O)N(C(=O)C(=O)OC)[C@H]1[C@H](OC(C)=O)[C@H](OC(C)=O)[C@@H](OC(C)=O)[C@H](OC(C)=O)[C@@]31OC(=O)C(=O)OC)OCO2 | > 10 µg/mL
44 | O=C1N[C@@H]2C(=C[C@H](O)[C@@H](O)[C@H]2O)c2cc3c(c(O)c21)OCO3 [NARCICLASINE] | 0.0031 µg/mL (≈ 0.0101 µM)
45 | CC(=O)O[C@@H]1[C@@H](OC(C)=O)[C@H](O)[C@H]2c3cc4c(c(O)c3C(=O)N[C@H]2[C@@H]1OC(C)=O)OCO4 | > 1 µg/mL
46 | CC(=O)Oc1c2c(cc3c1C(=O)N[C@H]1[C@H](OC(C)=O)[C@H](OC(C)=O)[C@@H](OC(C)=O)[C@H](OC(C)=O)[C@@]31O)OCO2 | > 10 µg/mL
47 | O=C1N[C@H]2[C@H](O)[C@H](O)[C@@H](O)[C@H](O)[C@H]2c2cc3c(c(O)c21)OCO3 | 0.26 µg/mL (≈ 0.799 µM)
48 | CC(=O)O[C@@H]1[C@@H](OC(C)=O)[C@H](O)[C@@]2(O)c3cc4c(c(O)c3C(=O)N[C@H]2[C@@H]1OC(C)=O)OCO4 | > 10 µg/mL
49 | CC(=O)Oc1c2c(cc3c1C(=O)N[C@@H]1C3=C[C@H](OC(C)=O)[C@@H](OC(C)=O)[C@H]1OC(C)=O)OCO2 | 0.055 µg/mL (≈ 0.116 µM)
